Source: PubChem
This is a sample that favours compounds with a hit; in the whole collection about 5.9% have one here.
T cruzi growth-1 – T. cruzi proliferation inhibition. inhibition, % at 8.34 µM. 5.9% of 77,000 active. T. cruzi beta-gal in NIH3T3, GalScreen luminescence, 90 h;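 active = mean inhibition above about 93%, with at least 55% of replicates each passing it, limit read from the data, passing the limit was not always enough; inconclusive = only one of those two conditions holds; inactive = neither condition holds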
KDM4C inh – KDM4C (human) demethylase inhibition. AID 720574. 0.15% of 96,000 active. inhibition, % at 12.5 µM. Q9H3R0. GST-KDM4C 2-372, H3K9me3 peptide, LANCE TR-FRET;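 active = mean replicate inhibition above about 25%, with at least 55% of replicates also reaching it, limit read from the data, passing the limit was not always enough; inconclusive = only one of those two conditions met; inactive = neither condition met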
Target sequence (Q9H3R0 2-372 limits assumed): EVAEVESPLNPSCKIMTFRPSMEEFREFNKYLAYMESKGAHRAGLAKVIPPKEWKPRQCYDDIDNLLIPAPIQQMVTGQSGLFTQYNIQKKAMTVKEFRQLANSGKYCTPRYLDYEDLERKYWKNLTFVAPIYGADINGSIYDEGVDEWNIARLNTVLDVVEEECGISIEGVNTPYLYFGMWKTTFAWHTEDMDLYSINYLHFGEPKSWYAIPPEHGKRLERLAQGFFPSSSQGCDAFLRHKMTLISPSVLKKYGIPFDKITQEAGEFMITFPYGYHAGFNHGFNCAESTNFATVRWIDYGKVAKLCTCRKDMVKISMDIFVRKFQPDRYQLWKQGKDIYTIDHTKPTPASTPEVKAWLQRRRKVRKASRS
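Test system – GST-tagged GASC-1 (JMJD2C) catalytic fragment, aa 2-372 · Medium – HEPES buffer, pH 7.5, plus ascorbate · Reagent – H3K9me3 peptide with Fe(II)/2OG · Compound – one test concentration per compound · Timing – 30 min reaction, 60 min detection, RT · Technique – TR-FRET with Eu antibody and ULight streptavidin, EDTA stop · Read-out basis – inhibition from TR-FRET ratio decrease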
IDH1 mut inh – blocks human IDH1 R132H reductase activity; inhibition, % at 10 µM; O75874; 0.18% of 70,000 active; diaphorase/resazurin fluorescence, 60 min; AID 624101; in the data active = inhibition above about 34%; inconclusive = no clear call, values can overlap the other calls; inactive = below about 11%;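 note: 0% = DMSO and 100% = no enzyme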
Pf Dd2 growth – blocks growth of Plasmodium falciparum Dd2 parasites | 2.3% of 94,000 active | P. falciparum Dd2 growth, SYBR Green, 72 h; active compounds read low | AID 1159554 | activity change, % at 10 µM; in the data active = activity change below about -80%; inconclusive = no clear call, values can overlap the other calls
T cruzi growth-2 – Trypanosoma cruzi proliferation inhibition. shares compounds with T cruzi growth-1. T. cruzi beta-gal in NIH3T3, GalScreen luminescence, 90 h. 72% of 5,600 active. inhibition, % at 8.35 µM;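 active = mean replicate inhibition above about 95% and at least 55% of replicates individually reaching it, limit read from the data; inconclusive = only one of the two criteria is met; inactive = neither criterion is met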
T cruzi growth-3 – Trypanosoma cruzi proliferation inhibition. shares compounds with T cruzi growth-1. 21% of 5,600 active. T. cruzi beta-gal in NIH3T3, GalScreen luminescence, 90 h. inhibition, % at 2.09 µM;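 active = mean inhibition above about 95%, with at least 55% of replicates also reaching it, limit read from the data; inconclusive = meets just one of the two conditions; inactive = meets neither condition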;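 note: plate controls were neutral control median for no effect and positive control median for full effect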
NIH3T3 tox – cytotoxicity in mouse NIH/3T3 fibroblasts | shares compounds with T cruzi growth-1 | NIH/3T3 viability, CellTiter-Glo ATP luminescence, 90 h | cytotoxicity (signal decrease), % at 8.35 µM | 14% of 5,600 active;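 active = mean signal decrease across replicates above about 35% based on untreated-well scatter, with enough replicates individually passing, limit read from the data; inconclusive = no rule stated though some were filed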;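 note: 0% = median of neutral control wells and 100% = median of positive control wells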
3T3 cytotox 2 – NIH/3T3 (mouse) viability loss; shares compounds with T cruzi growth-1; NIH/3T3 viability, CellTiter-Glo ATP luminescence, 90 h; inhibition, % at 24.9 µM; 56% of 5,600 active;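 active = mean loss of cell viability signal at or above a set limit, and enough replicates individually reaching it; inconclusive = meets only the mean limit or only the replicate share; inactive = meets neither condition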;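 note: 0% = median of neutral control wells and 100% = median of positive control wells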
An asterisk follows results filed as active; ? = inconclusive; / = not tested or not shown; + = active, no number.

SMILES	T cruzi growth-1	KDM4C inh	IDH1 mut inh	Pf Dd2 growth	T cruzi growth-2	T cruzi growth-3	NIH3T3 tox	3T3 cytotox 2
CN(C)C(=O)c1cccc(-c2ccc([C@H]3[C@@H](CO)N4CCCCN(CCC(F)(F)F)C[C@H]34)cc2)c1	103*	-1	/	-17	99*	72	-22	29
CC(=O)NC[C@H]1[C@H](c2ccc(-c3cccnc3)cc2)[C@@H](CO)N1C(=O)C1CCC1	2	1	/	22	/	/	/	/
C[C@@H]1CN([C@@H](C)CO)C(=O)Cc2cc(NC(=O)Nc3ccc4c(c3)OCO4)ccc2O[C@@H]1CN(C)Cc1ccc(Oc2ccccc2)cc1	4	-1	/	-5	/	/	/	/
CN1C(=O)c2cc(NC(=O)c3cnccn3)ccc2OC[C@H]2O[C@@H](CC(=O)N[C@@H]3CCN(Cc4ccccc4)C3)CC[C@H]21	107*	2	/	-14	97*	88	-27	-20
COc1cccc(C#Cc2ccc3c(c2)O[C@H](CN(C)S(=O)(=O)c2ccccc2F)[C@@H](C)CN([C@H](C)CO)S3(=O)=O)c1	127*	-4	0	-67	109*	115*	24	42*
C[C@H]1CN([C@@H](C)CO)C(=O)Cc2cc(NC(=O)Nc3ccc4c(c3)OCO4)ccc2O[C@H]1CN(C)CC1CCCCC1	36	2	3	8	/	/	/	/
Cc1ccc(S(=O)(=O)N(C)C[C@@H]2Oc3ncc(C#CCC(C)C)cc3C(=O)N([C@@H](C)CO)C[C@H]2C)cc1	117*	1	-1	-26	104*	85	11	102*
C[C@@H]1CN([C@H](C)CO)C(=O)c2cc(C#CCN(C)C)cnc2O[C@@H]1CN(C)C(=O)NC1CCCC1	-31	5	0	41	/	/	/	/
Cc1ccc(-c2ccc3c(c2)O[C@H](CN(C)Cc2ccccn2)[C@@H](C)CN([C@@H](C)CO)S3(=O)=O)cc1	117*	1	/	-55	103*	68	83*	104*
C[C@H]1CN([C@@H](C)CO)C(=O)c2cc(C#Cc3ccccc3F)cnc2O[C@@H]1CN(C)S(=O)(=O)c1ccccc1	128*	-1	-5	-73	110*	78	60*	47*
C[C@@H]1CN([C@@H](C)CO)C(=O)c2cc(C#CC3CCCC3)cnc2O[C@@H]1CN(C)S(=O)(=O)c1cccc(F)c1	104*	-1	-4	-58	96*	72	29	75*
C[C@@H]1CN([C@H](C)CO)S(=O)(=O)c2ccc(C#Cc3ccccc3)cc2O[C@H]1CN(C)S(=O)(=O)c1cn(C)cn1	99*	-2	-4	-86*	107*	37	67*	51*
O=C(Nc1cccc(F)c1)N1CCCCN2[C@H](CO)[C@@H](c3ccc(-c4ccccc4F)cc3)[C@H]2C1	108*	0	/	-45	89	107*	75*	105*
C[C@@H]1CN([C@H](C)CO)S(=O)(=O)c2ccc(C#Cc3ccccn3)cc2O[C@H]1CN(C)Cc1ccc(F)cc1	127*	-12	0	-29	104*	91	29	93*
C[C@@H]1CCCCO[C@H](CN(C)C(=O)Nc2ccc(F)cc2)[C@@H](C)CN([C@@H](C)CO)C(=O)c2cc(NS(=O)(=O)c3ccccc3)ccc2O1	97	-2	1	-76	/	/	/	/
CC(=O)N1[C@@H]2c3ccc(/C=C/c4ccccc4)c(=O)n3C[C@H]1[C@H](CO)[C@H]2C(=O)N(C)C	+	-1	/	/	76	17	1	4
COc1cccc(NC(=O)C[C@@H]2CC[C@@H]3[C@@H](COc4ccc(NS(=O)(=O)c5cccc(F)c5)cc4C(=O)N3C)O2)c1	-49	2	/	-5	/	/	/	/
